Measurements collected from several papers.
Lines come from different studies, so protocols differ.
Observed: cell growth or viability

O=C(Nc1ccc(Cl)cc1)Nc1cccc(-c2cn(Cc3cccc(Cl)c3)nn2)c1  viability (NCI-H1299; CCK-8; 50 µM, 72 h): 104%
Cc1n[nH]c2ccc3nc(-c4ccc(C(=O)NCCN(C)C)cc4F)c4c(c3c12)CCCC4  GI50 (22Rv1; 72 h): 0.556 µM
Cc1ncsc1-c1ccc(CNC(=O)[C@@H]2C[C@@H](O)CN2C(=O)[C@@H](NC(=O)COCCOCCOCCNC(=O)C[C@@H]2N=C(c3ccc(Cl)cc3)c3c(sc(C)c3C)-n3c(C)nnc32)C(C)(C)C)cc1  IC90 (22Rv1; MTT; 6 days): 1.85 µM
O=C(NCc1cn(Cc2cccc(Cl)c2)nn1)Nc1ccc(Cl)cc1  viability (NCI-H1299; CCK-8; 50 µM, 72 h): 91.6%
COc1ccc(NC(=O)Nc2cccc(-c3cn(Cc4ccc(Cl)cc4)nn3)c2)cc1  viability (NCI-H1299; CCK-8; 50 µM, 72 h): 156%
C=C(NC(=O)C(=C)NC(=O)c1csc(C2=N[C@@H]3c4csc(n4)[C@H]4NC(=O)c5csc(n5)[C@H]([C@](C)(O)[C@@H](C)O)NC(=O)[C@H]5CSC(=N5)/C(=C/C)NC(=O)[C@H]([C@@H](C)O)NC(=O)c5csc(n5)[C@]3(CC2)NC(=O)[C@H](C)NC(=O)C(=C)NC(=O)[C@H](C)NC(=O)[C@H]([C@@H](C)CC)N[C@@H]2C=Cc3c([C@H](C)O)cc(nc3[C@H]2O)C(=O)O[C@@H]4C)n1)C(N)=O  EC50 (PC3-TxR): > 30 µM
O=C(Nc1ccc(Cl)cc1)Nc1ccc(-c2cn(Cc3cccc(Cl)c3)nn2)cc1  viability (NCI-H1299; CCK-8; 50 µM, 72 h): 82.8%
COc1ccc(NC(=O)Nc2cccc(-c3cn(Cc4cccc(Cl)c4)nn3)c2)cc1  viability (NCI-H1299; CCK-8; 50 µM, 72 h): 134%
CN(C)CCNC(=O)c1ccc(-c2nc3ccc4[nH]ncc4c3c3c2CCCC3)cc1  GI50 (22Rv1; 72 h): 1.8 µM
COc1ccc(NC(=O)Nc2cccc(-c3cn(Cc4ccccc4C)nn3)c2)cc1  viability (NCI-H1299; CCK-8; 50 µM, 72 h): 125%
O=C(Nc1cccc(-c2cn(Cc3ccc(Br)cc3)nn2)c1)Nc1ccccc1Br  viability (NCI-H1299; CCK-8; 50 µM, 72 h): 108%
Cc1n[nH]c2ccc3nc(-c4ccc(C(=O)NCCN(C)C)cc4F)c4c(c3c12)CCCCC4  GI50 (22Rv1; 72 h): 4.62 µM
O=C(NCc1cn(Cc2ccc(Cl)cc2)nn1)Nc1ccc(Cl)cc1  viability (NCI-H1299; CCK-8; 50 µM, 72 h): 82.3%
CCc1nc(C(N)=O)c(Nc2ccc(N3CCC(N4CCN(C)CC4)CC3)c(OC)c2)nc1NC1CCOCC1  GI50 (22Rv1; 72 h): 1.52 µM
Cc1ccccc1Cn1cc(-c2cccc(NC(=O)Nc3ccc(F)cc3)c2)nn1  viability (NCI-H1299; CCK-8; 50 µM, 72 h): 114%
CN(C)CCNC(=O)c1ccc(-c2nc3ccc4[nH]ncc4c3c3c2CCCCC3)c(F)c1  GI50 (22Rv1; 72 h): 2.13 µM
COc1ccc(NC(=O)NCc2cn(Cc3ccccc3C)nn2)cc1  viability (NCI-H1299; CCK-8; 50 µM, 72 h): 68.9%
